Results published in ChEMBL document CHEMBL4311941, “Development of Multifunctional Histone Deacetylase 6 Degraders with Potent Antimyeloma Activity” (J Med Chem, 2019).
Calls of active or inactive are those of the source. The rule behind the calls is not given here.

How the values were obtained:
[1] = target: T1, Cereblon/Ikaros (Homo sapiens) (UniProt Q96SW2+Q13422); experiment: Protac activity at CRBN/IKZF1 in human MM1S cells assessed as IKZF1 degradation at 100 nM measured after 4 hrs by Western blot analysis; format: cell-based
[2] = target: T2, Protein cereblon/Protein deacetylase HDAC6 (Homo sapiens, UniProt Q9UBN7+Q96SW2); experiment: Protac activity at CRBN/HDAC6 in human MM1S cells assessed as HDAC6 degradation at 100 nM measured after 6 hrs in presence of proteasome inhibitor bortezomib by Western blot analysis; format: cell-based
Target sequence in this assay (Q96SW2 whole entry, looked up): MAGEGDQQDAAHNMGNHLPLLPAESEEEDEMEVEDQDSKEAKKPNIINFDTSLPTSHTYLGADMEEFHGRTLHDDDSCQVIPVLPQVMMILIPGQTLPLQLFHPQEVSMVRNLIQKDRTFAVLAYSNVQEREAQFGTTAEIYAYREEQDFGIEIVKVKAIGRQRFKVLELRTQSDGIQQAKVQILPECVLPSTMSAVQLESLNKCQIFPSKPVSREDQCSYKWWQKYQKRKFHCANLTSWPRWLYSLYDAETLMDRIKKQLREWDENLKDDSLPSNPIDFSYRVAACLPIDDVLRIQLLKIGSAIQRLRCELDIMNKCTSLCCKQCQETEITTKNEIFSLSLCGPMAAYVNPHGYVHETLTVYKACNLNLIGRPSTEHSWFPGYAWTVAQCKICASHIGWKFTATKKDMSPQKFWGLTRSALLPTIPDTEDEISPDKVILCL
Target sequence in this assay (Q9UBN7 whole entry, looked up): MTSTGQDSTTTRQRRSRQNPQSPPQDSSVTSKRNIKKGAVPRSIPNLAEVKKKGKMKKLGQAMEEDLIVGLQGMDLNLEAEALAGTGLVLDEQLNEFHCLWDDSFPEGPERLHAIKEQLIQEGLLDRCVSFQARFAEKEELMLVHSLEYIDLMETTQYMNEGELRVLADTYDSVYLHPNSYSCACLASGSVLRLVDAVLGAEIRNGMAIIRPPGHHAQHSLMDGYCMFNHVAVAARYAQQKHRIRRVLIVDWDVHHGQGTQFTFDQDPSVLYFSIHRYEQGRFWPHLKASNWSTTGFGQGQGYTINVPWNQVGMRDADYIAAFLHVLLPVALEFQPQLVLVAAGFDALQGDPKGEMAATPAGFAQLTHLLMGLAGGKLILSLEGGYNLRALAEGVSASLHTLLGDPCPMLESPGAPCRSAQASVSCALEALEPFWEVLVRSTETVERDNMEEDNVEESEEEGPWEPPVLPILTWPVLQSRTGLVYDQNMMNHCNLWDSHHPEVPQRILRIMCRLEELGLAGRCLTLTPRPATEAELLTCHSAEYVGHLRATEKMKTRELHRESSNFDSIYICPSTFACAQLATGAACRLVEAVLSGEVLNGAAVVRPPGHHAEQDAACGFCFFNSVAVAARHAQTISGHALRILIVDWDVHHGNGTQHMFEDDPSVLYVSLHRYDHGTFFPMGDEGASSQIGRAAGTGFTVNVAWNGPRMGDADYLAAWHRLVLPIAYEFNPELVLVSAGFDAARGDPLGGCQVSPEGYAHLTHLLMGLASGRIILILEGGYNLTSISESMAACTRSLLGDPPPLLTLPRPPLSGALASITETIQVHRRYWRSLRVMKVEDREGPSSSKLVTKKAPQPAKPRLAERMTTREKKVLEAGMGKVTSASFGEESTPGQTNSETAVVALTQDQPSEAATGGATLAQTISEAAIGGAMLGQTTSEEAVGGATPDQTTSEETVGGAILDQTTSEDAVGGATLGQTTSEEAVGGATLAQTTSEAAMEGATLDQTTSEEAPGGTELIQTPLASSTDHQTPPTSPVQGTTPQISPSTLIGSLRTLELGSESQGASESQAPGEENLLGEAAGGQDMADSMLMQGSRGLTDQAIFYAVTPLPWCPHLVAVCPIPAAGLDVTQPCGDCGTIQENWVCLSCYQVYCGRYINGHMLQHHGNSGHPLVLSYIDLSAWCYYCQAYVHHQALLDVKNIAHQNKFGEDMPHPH

[3] = target: T2, Protein cereblon/Protein deacetylase HDAC6; experiment: Protac activity at CRBN/HDAC6 in human A431 cells assessed as HDAC6 degradation up to 10 uM incubated for 6 hrs by Western blot analysis; format: cell-based
Target sequence in this assay (Q96SW2 whole entry, looked up): as the sequence (Q96SW2 whole entry, looked up) above
Target sequence in this assay (Q9UBN7 whole entry, looked up): as the sequence (Q9UBN7 whole entry, looked up) above

MM1.S [4] = experiment: Antiproliferative activity against human MM1S cells assessed as reduction in cell viability at 1 uM measured after 72 hrs by resazurin dye based assay; format: functional
[5] = target: T2, Protein cereblon/Protein deacetylase HDAC6; experiment: Protac activity at CRBN/HDAC6 in human A431 cells assessed as HDAC6 degradation up to 3 uM incubated for 12 hrs by Western blot analysis; format: cell-based
Target sequence in this assay (Q96SW2 whole entry, looked up): as the sequence (Q96SW2 whole entry, looked up) above
Target sequence in this assay (Q9UBN7 whole entry, looked up): as the sequence (Q9UBN7 whole entry, looked up) above

[6] = target: T3, Protein cereblon/Histone deacetylase 4 (Homo sapiens) (UniProt P56524+Q96SW2); experiment: Protac activity at CRBN/HDAC4 in human MM1S cells assessed as HDAC4 degradation measured after 6 hrs by Western blot analysis; format: cell-based
T3 sequence (P56524 whole entry, looked up): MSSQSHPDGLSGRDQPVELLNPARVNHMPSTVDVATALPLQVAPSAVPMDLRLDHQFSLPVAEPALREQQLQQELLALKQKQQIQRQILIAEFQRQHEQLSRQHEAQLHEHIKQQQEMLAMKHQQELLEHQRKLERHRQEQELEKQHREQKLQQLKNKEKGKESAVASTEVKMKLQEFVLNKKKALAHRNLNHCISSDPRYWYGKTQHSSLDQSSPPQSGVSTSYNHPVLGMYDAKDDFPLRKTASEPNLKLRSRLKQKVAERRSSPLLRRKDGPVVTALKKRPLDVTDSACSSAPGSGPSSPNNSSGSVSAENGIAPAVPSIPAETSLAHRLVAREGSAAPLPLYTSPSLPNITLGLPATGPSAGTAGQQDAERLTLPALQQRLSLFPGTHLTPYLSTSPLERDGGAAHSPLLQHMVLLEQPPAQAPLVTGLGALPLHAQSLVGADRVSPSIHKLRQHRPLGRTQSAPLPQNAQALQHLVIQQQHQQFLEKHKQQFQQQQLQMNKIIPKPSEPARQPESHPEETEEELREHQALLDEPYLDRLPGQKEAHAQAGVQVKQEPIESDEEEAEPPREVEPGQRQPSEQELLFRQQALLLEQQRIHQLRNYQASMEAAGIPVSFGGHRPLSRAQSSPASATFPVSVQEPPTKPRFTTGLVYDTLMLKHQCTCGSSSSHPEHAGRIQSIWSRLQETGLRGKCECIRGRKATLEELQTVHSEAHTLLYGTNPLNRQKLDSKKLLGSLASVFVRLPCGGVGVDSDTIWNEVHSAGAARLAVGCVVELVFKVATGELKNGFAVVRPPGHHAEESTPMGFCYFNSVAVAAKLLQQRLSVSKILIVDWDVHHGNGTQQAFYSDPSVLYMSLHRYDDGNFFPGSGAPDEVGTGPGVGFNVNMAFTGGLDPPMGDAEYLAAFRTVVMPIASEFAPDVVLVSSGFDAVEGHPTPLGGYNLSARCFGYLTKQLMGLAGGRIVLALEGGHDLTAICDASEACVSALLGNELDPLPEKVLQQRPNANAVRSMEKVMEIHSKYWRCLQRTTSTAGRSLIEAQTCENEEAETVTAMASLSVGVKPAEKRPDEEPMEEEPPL
T3 sequence (Q96SW2 whole entry, looked up): as the sequence (Q96SW2 whole entry, looked up) above

[7] = target: T2, Protein cereblon/Protein deacetylase HDAC6; experiment: Protac activity at CRBN/HDAC6 in human RS4:11 cells assessed as HDAC6 degradation up to 10 uM incubated for 6 hrs by Western blot analysis; format: cell-based
Target sequence in this assay (Q96SW2 whole entry, looked up): as above
Target sequence in this assay (Q9UBN7 whole entry, looked up): as the sequence (Q9UBN7 whole entry, looked up) above

Histone deacetylase 5 = Histone deacetylase 5 (Homo sapiens, UniProt Q9UQL6); experiment: Inhibition of human N-terminal tagged human HDAC5 expressed in HEK293T/17 using Boc-[TFA-Lys]-AMC as substrate preincubated for 10 mins followed by substrate addition and measured after 60 mins by fluorescence assay
MM1.S [8] = experiment: Effect on IKZF1 mRNA expression in human MM1S cells at 100 nM measured after 6 hrs by SYBR green dye-based qRT-PCR analysis; format: functional, cell-based
Outline: (§1)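 After treatment, MM1S cells washed twice with cold PBS. Total RNA extracted and normalized, then reverse-transcribed. 10 ng cDNA amplified with SYBR Green: 50 °C 2 min, 95 °C 2 min, then 40 cycles of 95 °C 1 s / 60 °C 30 s, followed by a melt curve. Expression calculated by the 2−ΔΔCt method.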

[9] = target: T2, Protein cereblon/Protein deacetylase HDAC6; experiment: Protac activity at CRBN/HDAC6 in human MM1S cells assessed as induction of alpha tubulin acetylation measured after 6 hrs by Western blot analysis; format: cell-based
Target sequence in this assay (Q96SW2 whole entry, looked up): as the sequence (Q96SW2 whole entry, looked up) above
Target sequence in this assay (Q9UBN7 whole entry, looked up): as the sequence (Q9UBN7 whole entry, looked up) above

[10] = target: T4, Protein cereblon/Zinc finger protein Aiolos (Homo sapiens) (UniProt Q96SW2+Q9UKT9); experiment: Protac activity at CRBN/IKZF3 in human MM1S cells assessed as IKZF3 degradation measured after 6 hrs by Western blot analysis; format: cell-based
T4 sequence (Q96SW2 whole entry, looked up): as the sequence (Q96SW2 whole entry, looked up) above
T4 sequence (Q9UKT9 whole entry, looked up): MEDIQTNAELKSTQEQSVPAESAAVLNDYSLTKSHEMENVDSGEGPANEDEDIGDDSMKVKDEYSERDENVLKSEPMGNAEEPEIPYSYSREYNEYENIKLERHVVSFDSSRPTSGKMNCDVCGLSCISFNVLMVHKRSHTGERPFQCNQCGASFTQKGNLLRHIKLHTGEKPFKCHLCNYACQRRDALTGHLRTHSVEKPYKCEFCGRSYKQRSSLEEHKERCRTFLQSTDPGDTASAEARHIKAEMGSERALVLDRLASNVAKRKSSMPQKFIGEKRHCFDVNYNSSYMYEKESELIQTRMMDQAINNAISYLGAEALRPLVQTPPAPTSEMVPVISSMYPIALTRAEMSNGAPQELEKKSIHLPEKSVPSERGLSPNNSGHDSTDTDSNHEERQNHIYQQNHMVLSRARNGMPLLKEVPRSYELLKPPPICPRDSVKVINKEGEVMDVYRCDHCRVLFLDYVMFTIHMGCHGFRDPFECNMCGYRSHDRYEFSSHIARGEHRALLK

[11] = target: T2, Protein cereblon/Protein deacetylase HDAC6; experiment: Protac activity at CRBN/HDAC6 in human MM1S cells assessed as HDAC6 degradation at 3 to 30 nM measured after 6 hrs by Western blot analysis; format: cell-based
Target sequence in this assay (Q96SW2 whole entry, looked up): as the sequence (Q96SW2 whole entry, looked up) above
Target sequence in this assay (Q9UBN7 whole entry, looked up): as the sequence (Q9UBN7 whole entry, looked up) above

MM1.S [12] = experiment: Antiproliferative activity against human MM1S cells assessed as reduction in cell viability measured after 72 hrs by resazurin dye based assay; format: functional
Outline: (§2)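 MM1S cells seeded at 1 × 10^4 per well, left overnight, then given compound or DMSO vehicle (added as 5× dosing medium) for 72 h at 37 °C, 5% CO2. Resazurin added (10× solution, 1 mg/mL), then incubated overnight at 37 °C. OD read at 570 and 600 nm. Viability is relative to vehicle, n = 3. Curves fitted as [inhibitor] vs response (three parameters); test range 0.3 nM–3 μM.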

[13] = target: T2, Protein cereblon/Protein deacetylase HDAC6; experiment: Protac activity at CRBN/HDAC6 in human A375 cells assessed as HDAC6 degradation up to 1 uM incubated for 6 hrs by Western blot analysis; format: cell-based
[14] = target: T5, Protein cereblon/Histone deacetylase 1 (Homo sapiens) (UniProt Q13547+Q96SW2); experiment: Protac activity at CRBN/HDAC1 in human MM1S cells assessed as HDAC1 degradation at 100 nM measured after 6 hrs in presence of proteasome inhibitor bortezomib by Western blot analysis; format: cell-based
T5 sequence (Q13547 whole entry, looked up): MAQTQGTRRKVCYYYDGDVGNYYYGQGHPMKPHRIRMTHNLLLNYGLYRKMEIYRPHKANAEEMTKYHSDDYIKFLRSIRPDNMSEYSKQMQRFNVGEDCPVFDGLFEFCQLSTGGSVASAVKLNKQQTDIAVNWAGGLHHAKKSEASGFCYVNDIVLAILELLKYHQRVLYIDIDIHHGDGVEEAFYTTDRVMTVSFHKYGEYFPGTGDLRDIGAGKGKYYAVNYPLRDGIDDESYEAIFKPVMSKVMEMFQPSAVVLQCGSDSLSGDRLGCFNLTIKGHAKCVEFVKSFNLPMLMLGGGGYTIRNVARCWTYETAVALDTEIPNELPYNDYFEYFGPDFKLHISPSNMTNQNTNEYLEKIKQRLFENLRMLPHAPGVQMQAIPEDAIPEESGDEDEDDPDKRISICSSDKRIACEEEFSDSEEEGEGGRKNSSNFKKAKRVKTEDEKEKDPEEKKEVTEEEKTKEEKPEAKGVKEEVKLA
T5 sequence (Q96SW2 whole entry, looked up): as the sequence (Q96SW2 whole entry, looked up) above

[15] = target: T5, Protein cereblon/Histone deacetylase 1 (Homo sapiens); experiment: Protac activity at CRBN/HDAC1 in human MM1S cells assessed as HDAC1 degradation at 100 nM measured up to 8 hrs by Western blot analysis; format: cell-based
[16] = target: T1, Cereblon/Ikaros (Homo sapiens); experiment: Protac activity at CRBN/IKZF1 in human MM1S cells assessed as IKZF1 degradation at 100 nM measured after 6 hrs in presence of HDAC6 inhibitor Next-A by Western blot analysis; format: cell-based
Outline: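 MM1S cells seeded at 1 × 10^6 per well overnight. Pretreated 1 h with pomalidomide, Next-A, MLN 4924 or DMSO, then given 100 nM degrader or DMSO for 6 h. Lysed in RIPA with protease inhibitors, 10−40 μg protein run on SDS-PAGE and transferred to PVDF. Blots probed for IKZF1/IKZF3, detected by ECL and quantified by densitometry.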

[17] = target: T4, Protein cereblon/Zinc finger protein Aiolos (Homo sapiens); experiment: Protac activity at CRBN/IKZF3 in human MM1S cells assessed as IKZF3 degradation at 100 nM measured after 4 hrs by Western blot analysis; format: cell-based
Outline: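 Time course in MM1S cells (1 × 10^6 cells per well, seeded overnight) under 100 nM degrader. Whole-cell RIPA lysates analysed by 7.5−12% SDS-PAGE and PVDF immunoblot. Primary antibody at 4 °C overnight, HRP secondary 1 h, ECL detection with densitometry.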

[18] = target: T3, Protein cereblon/Histone deacetylase 4 (Homo sapiens); experiment: Protac activity at CRBN/HDAC4 in human MM1S cells assessed as HDAC4 degradation at 100 nM measured after 6 hrs in presence of proteasome inhibitor bortezomib by Western blot analysis; format: cell-based
[19] = target: T1, Cereblon/Ikaros (Homo sapiens); experiment: Protac activity at CRBN/IKZF1 in human MM1S cells assessed as IKZF1 degradation measured after 6 hrs by Western blot analysis; format: cell-based
[20] = target: T5, Protein cereblon/Histone deacetylase 1 (Homo sapiens); experiment: Protac activity at CRBN/HDAC1 in human MM1S cells assessed as HDAC1 degradation at 100 nM measured after 6 hrs in presence of proteasome inhibitor MG132 by Western blot analysis; format: cell-based
[21] = target: T2, Protein cereblon/Protein deacetylase HDAC6; experiment: Protac activity at CRBN/HDAC6 in human MM1S cells assessed as HDAC6 degradation measured after 6 hrs by ELISA; format: cell-based
Outline: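 In-cell ELISA: MM1S cells (5 × 10^4 per well) seeded overnight, treated 6 h (dosed as 5× medium; 0.1 nM–1 μM or 10/100 nM). Fixed in 8% formaldehyde/TBS, permeabilized with 0.1% Triton X, peroxidase quenched with 1% H2O2, blocked in 5% BSA. Anti-HDAC6 rabbit mAb (1:1000, 2 h) then HRP secondary; TMB read as OD450 − OD570. Background wells lacked primary antibody. Signal normalized to Janus Green and to DMSO wells, n = 3. DC50/Dmax from three-parameter fit.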
Target sequence in this assay (Q9UBN7 whole entry): as the sequence (Q9UBN7 whole entry, looked up) above
Target sequence in this assay (Q96SW2 whole entry): as the sequence (Q96SW2 whole entry, looked up) above

MM1.S [22] = experiment: Antiproliferative activity against human MM1S cells assessed as reduction in cell viability measured after 72 hrs by resazurin dye based assay relative to control; format: functional; outline: as §2
[23] = target: T5, Protein cereblon/Histone deacetylase 1 (Homo sapiens); experiment: Protac activity at CRBN/HDAC1 in human MM1S cells assessed as HDAC1 degradation measured after 6 hrs by Western blot analysis; format: cell-based
MM1.S [24] = experiment: Effect on HDAC6 mRNA expression in human MM1S cells at 100 nM measured after 6 hrs by SYBR green dye-based qRT-PCR analysis; format: functional, cell-based; outline: as §1

## CCCCN(Cc1ccc(C(=O)NO)cc1)C(=O)Nc1ccc(OCCCCCn2cc(CNc3cccc4c3C(=O)N(C3CCC(=O)NC3=O)C4=O)nn2)cc1 (stereo not given)
[1]
  Activity: Active
[2]
  Activity: inactive
[3]
  Activity: Active
MM1.S [4]
  Activity: Active
[5]
  Activity: Active
[6]
  Activity: inactive
[7]
  Activity: Active
Histone deacetylase 5
  IC50: 0.3 to 30 µM
MM1.S [8]
  Activity: Active
[9]
  Activity: Dose-dependent effect
[10]
  Activity: Dose-dependent effect
[11]
  Activity: Active
MM1.S [12]
  EC50: 0.0749 µM
[13]
  Activity: Active
[14]
  Activity: inactive
[15]
  Activity: inactive
[16]
  Activity: Active
[17]
  Activity: Active
[18]
  Activity: inactive
[19]
  Activity: Dose-dependent effect
[20]
  Activity: inactive
[21]
  DC50: 0.00164 µM
MM1.S [22]
  Imax: 63.1%
[23]
  Activity: inactive
MM1.S [24]
  Activity: Active
